Results gathered from unrelated publications.
Compare with care: the assays were run in different laboratories.

O=C(O)CCCNC(=O)c1ccc(O)c2ncccc12 — logP: 0.71
CC(C)N1CCN(Cc2cnc(-c3cc(-c4cccc5[nH]ccc45)cc4[nH]ncc34)o2)CC1 — logP: 4.01
CC(=O)NCN1N=C(C)C(=NNn2c(-c3ccccc3)nc3ccccc3c2=O)C1=O — logP: 2.24
Cc1cc(Cl)cc(S(C)(=O)=O)c1NC(=O)c1cc(Br)nn1-c1ncccc1Cl — logP (potentiometric): 4.34
O=c1[nH]cc(F)c(=O)[nH]1 — logP (shake flask; water; 24 h): -0.46
Nc1nc(-c2ccccc2)nc2[nH]nc(Nc3ccc(C(F)(F)F)cc3)c12 — logP: 2.85
C=C[C@H]1C[N@@]2CC[C@H]1C[C@@H]2[C@@H](O)c1ccnc2ccc(OC)cc12 — logP (water): 2.84
CC1=NN(CNc2ccc(C(=O)O)cc2)C(=O)C1=NNn1c(-c2ccccc2)nc2ccccc2c1=O — logP: 4.15
CCc1nc(N)nc(N)c1-c1ccc(Cl)cc1 — logP: 3.14
N#Cc1[nH]nnc1-c1cccc(OCc2cc(C(F)(F)F)ccc2C(F)(F)F)c1 — logP (potentiometric): 5.5
CC1=NN(CNC(=O)c2ccccc2)C(=O)C1=NNn1c(-c2ccccc2)nc2ccccc2c1=O — logP: 4.09
C=CCN1CC[C@]23c4c5ccc(O)c4O[C@H]2[C@@H](OCCOCCOCCOCCOCCOCCOCCOC)CC[C@@]3(O)[C@H]1C5 — logP: 1.43
O=C1NN=C(N=Cc2ccccc2)C1=NNn1c(-c2ccccc2)nc2ccccc2c1=O — logP: 3.39
N#Cc1[nH]nnc1-c1cccc(-c2cc(F)cc(C(F)(F)F)c2)c1 — logP (potentiometric): 5.2
CC1=NN(CNC(=O)c2ccccn2)C(=O)C1=NNn1c(-c2ccccc2)nc2ccccc2c1=O — logP: 3.26
CC(=O)c1ccccc1 — logP (water; 1 h): 1.51
